Compound activity (PubChem BioAssay)
FN deposit inh – fibronectin deposition inhibition; AH1F fibroblasts, Alexa488-fibronectin deposition fluorescence, overnight; inhibition, % at 12.6 µM; 350,000 tested, 0.086% active; AID 743247;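 active = mean inhibition across replicates of 30% or more, regardless of how many single replicates reach that level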;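 also: positive control wells lacked labelled fibronectin entirely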
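Test system: AH1F fibroblast monolayer depositing Alexa488-labelled fibronectin into matrix. Input: 10000 cells per well. Technique: fluorescence, ex 485 nm, em 525 nm. Buffer or medium: DMEM plus 2% serum, read in PBS. Timing: 1 h cell adhesion before compound, then overnight fibronectin incubation. Compound: single dose, pinned. Read-out basis: inhibition from reduced deposited-fibronectin fluorescence.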
SIRT5 block – blocks human SIRT5 desuccinylation of peptide. 330,000 tested, 1.1% active. Q9NXA8. inhibition, % at 15 µM. Purified SirT5, succinyl-peptide AMC, trypsin-coupled fluorescence; in the data active = inhibition above about 15%
Target sequence (Q9NXA8 whole entry, looked up): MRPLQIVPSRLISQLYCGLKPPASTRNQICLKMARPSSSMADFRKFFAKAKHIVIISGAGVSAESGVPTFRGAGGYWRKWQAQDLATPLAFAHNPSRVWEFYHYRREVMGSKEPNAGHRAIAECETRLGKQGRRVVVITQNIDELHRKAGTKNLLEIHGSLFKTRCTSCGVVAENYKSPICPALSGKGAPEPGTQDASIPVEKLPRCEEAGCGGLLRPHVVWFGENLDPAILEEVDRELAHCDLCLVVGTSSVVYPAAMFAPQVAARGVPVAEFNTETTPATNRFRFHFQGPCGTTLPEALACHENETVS
FGF22 binding – binders of recombinant human FGF22 by thermal shift; AID 651658; SYPRO orange fluorescence; percent of sucrose octasulfate shift, DMSO zero; activity (Tm shift, normalised), % at 9.99 µM; 340,000 tested, 1.5% active;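 active = mean Tm shift, scaled 0 neutral to 100 positive control, at about 1.3% or above, every replicate too, limit read from the data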
Target sequence (Q9HCT0 whole entry, looked up): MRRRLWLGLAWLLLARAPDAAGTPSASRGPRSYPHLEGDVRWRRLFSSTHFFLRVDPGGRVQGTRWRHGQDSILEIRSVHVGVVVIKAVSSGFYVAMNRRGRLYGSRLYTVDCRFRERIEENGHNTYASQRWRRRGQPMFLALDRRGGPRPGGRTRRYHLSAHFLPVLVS
ERAP1 inh – ERAP1 (human) enzyme inhibition; recombinant ERAP1, Leu-AMC fluorescence, 60 min; inhibition, % at 10.7 µM; 340,000 tested, 0.15% active; AID 652197;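 active = mean replicate inhibition of at least 30%, or all replicates individually reaching that 30% level; inactive = mean below 30% and not every replicate reaching it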;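 also: 0% = neutral control wells and 100% = L-leucinethiol positive control wells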
PGC1a acetyl inh – lowers PGC1a acetylation signal in U2OS cells | 350,000 tested, 0.17% active | inhibition, % at 15.6 µM | AlphaScreen anti-acetyl-lysine; with virally co-expressed GCN5 acetyltransferase;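 active = every replicate shows inhibition of at least 40%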;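 also: 0% = neutral control wells and 100% = positive control wells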
* = called active by the depositor. Most compounds without a hit are left out; they make up all but 2.2% or so of the library.

C[C@H](CO)N1C[C@H](C)[C@H](CN(C)S(=O)(=O)c2ccc(Oc3ccccc3)cc2)OCc2cnnn2CCCC1=O was read as FN deposit inh 9, SIRT5 block 5, FGF22 binding 0, ERAP1 inh -1 and PGC1a acetyl inh 0.
Cc1ccc(NS(=O)(=O)c2ccc(C)c(C(=O)N3CCOCC3)c2)cc1 was read as FN deposit inh 0, SIRT5 block -2, FGF22 binding 0, ERAP1 inh 1 and PGC1a acetyl inh 2.
Screening NNC(=O)CN1C(c2ccc(Cl)cc2)=Nc2ccc(Br)cc2C1c1ccccc1 (stereo not given) returned FN deposit inh 0.
Screening O=C(C[C@H]1C[C@@H]2c3cc(NC(=O)Nc4ccccc4)ccc3O[C@@H]2[C@H](CO)O1)NC1CCCC1 returned FN deposit inh 5, SIRT5 block 0.5*, FGF22 binding 1, ERAP1 inh 3 and PGC1a acetyl inh -4.
`Cc1ccc2nc(NC(=O)c3ccc(N4C(=O)CCC4=O)cc3)sc2c1` gave FN deposit inh -4, SIRT5 block -3, FGF22 binding 43*, ERAP1 inh -3 and PGC1a acetyl inh 13.
For Fc1ccccc1COc1ccc2ccccc2c1CNc1nn[nH]n1 the results were FN deposit inh 7, SIRT5 block 0, FGF22 binding 43*, ERAP1 inh 2 and PGC1a acetyl inh 8.
COc1ccc(OCCNS(=O)(=O)c2cccc([N+](=O)[O-])c2)cc1 was read as FN deposit inh -5, SIRT5 block -9, FGF22 binding 43* and ERAP1 inh 1.
CCOC(=O)C1(Cc2cccc(OC)c2)CCN(Cc2ccccc2OC)CC1 was read as FN deposit inh -6, SIRT5 block -3, FGF22 binding 43*, ERAP1 inh -2 and PGC1a acetyl inh 0.
CCC(CC)NC(=O)c1nn(Cc2ccccc2)c(=O)c2ccccc12 was read as FN deposit inh -8, SIRT5 block -2, FGF22 binding 0, ERAP1 inh 1 and PGC1a acetyl inh -10.
For CCCc1cc(=O)oc2cc(C)cc(OCC(=O)N[C@@H](CSCc3ccccc3)C(=O)O)c12 the results were FGF22 binding 7.2*, ERAP1 inh 25 and PGC1a acetyl inh 2.
Cc1ccc(S(=O)(=O)c2ccc([N+](=O)[O-])o2)cc1 was read as FN deposit inh 49*, SIRT5 block -10, FGF22 binding 0 and ERAP1 inh 4.
For O=C(c1[nH]c(C(F)(F)F)nc1-c1ccccc1)N1CCCN(Cc2ccc(F)cc2)CC1 the results were FN deposit inh -5, SIRT5 block 29*, FGF22 binding 0, ERAP1 inh 6 and PGC1a acetyl inh 5.
CC12CN3CC(C)(CN(C1)C3c1ccc([N+](=O)[O-])o1)C2=O (stereo not given) was read as FN deposit inh -1, SIRT5 block 6, FGF22 binding 44* and ERAP1 inh -5.
Screening CCOc1cccc(C(=O)NC(=S)Nc2ccc(Cl)cc2C(=O)O)c1 returned FN deposit inh -10, SIRT5 block -6, FGF22 binding 43* and ERAP1 inh 0.
For CN(C)S(=O)(=O)c1ccc(Cl)c(C(=O)Nc2cccc([N+](=O)[O-])c2)c1 the results were FN deposit inh 6 and FGF22 binding 0.
Screening CCC(C)NC(=O)/C=C/c1cccs1 (stereo not given) returned FN deposit inh -8, SIRT5 block 17*, FGF22 binding 0 and ERAP1 inh 4.
For O=C1CCCC(O)=C1N=Nc1ccc(C(=O)O)cc1 the results were FN deposit inh 4, SIRT5 block 33*, FGF22 binding 0, ERAP1 inh 25 and PGC1a acetyl inh 0.
`O=C(N[C@H]1CC[C@@H](CCn2cc(C3(O)CCCC3)nn2)O[C@@H]1CO)c1ccccc1F` gave FN deposit inh 2, SIRT5 block 3, FGF22 binding 0, ERAP1 inh 1 and PGC1a acetyl inh -5.
Cc1ccc(S(=O)(=O)N(C)C[C@H]2OCc3ccccc3-c3c(n(C)c4ccccc34)C(=O)N([C@H](C)CO)C[C@H]2C)cc1 was read as FN deposit inh -1, SIRT5 block 20*, FGF22 binding 0, ERAP1 inh 1 and PGC1a acetyl inh -16.
Screening Cc1cccc(C(C(N)=O)c2ncc(C(F)(F)F)cc2Cl)c1 (stereo not given) returned FN deposit inh -2, SIRT5 block -2, FGF22 binding 44*, ERAP1 inh -9 and PGC1a acetyl inh 2.
`COc1ccccc1C(=O)NCCC(=O)Nc1ccncc1` gave FN deposit inh -9, SIRT5 block -1, FGF22 binding 0 and ERAP1 inh -2.
C[C@H]1CN([C@@H](C)CO)S(=O)(=O)c2ccc(/C=C/c3ccccc3)cc2O[C@@H]1CN(C)C(=O)Nc1ccc(F)cc1 was read as FN deposit inh -7, SIRT5 block 28*, FGF22 binding -1, ERAP1 inh 2 and PGC1a acetyl inh 2.
COc1ccc(CN(C)CC(=O)Nc2sc3c(c2C#N)CCC3)c(OC)c1 was read as SIRT5 block 15*, FGF22 binding 0 and ERAP1 inh -1.
For COc1ccc(CC2C(=O)NC(C)C(=O)N(C)C3Cc4ccc(cc4)Oc4cc(ccc4O)CC(C(=O)NC(C)C(=O)NC(C)C(=O)N2C)N(C)C3=O)cc1 (stereo not given) the results were FN deposit inh 22, SIRT5 block 1, FGF22 binding 0, ERAP1 inh -1 and PGC1a acetyl inh 70*.
For O=C(NCC(c1ccco1)N1CCOCC1)c1c(F)cccc1F (stereo not given) the results were FN deposit inh -6, SIRT5 block 17*, FGF22 binding 0, ERAP1 inh 1 and PGC1a acetyl inh 13.
`Cc1ccc(NC(=O)Cn2nnc(C(=O)NCc3cccs3)c2N)cc1Cl` gave FN deposit inh -7, SIRT5 block -1, FGF22 binding 0, ERAP1 inh 0 and PGC1a acetyl inh 6.
C[C@@H]1CCCCO[C@H](CN(C)Cc2ccc(C(=O)O)cc2)[C@@H](C)CN([C@@H](C)CO)C(=O)c2cc(NS(C)(=O)=O)ccc2O1 was read as SIRT5 block -2, FGF22 binding 0, ERAP1 inh 1 and PGC1a acetyl inh -4.
CCCNC(=O)C[C@@H]1CC[C@@H]2[C@H](COC[C@H](O)CN2C(=O)Nc2cccc(Cl)c2)O1 was read as FN deposit inh 0, SIRT5 block 3, FGF22 binding 0, ERAP1 inh -23 and PGC1a acetyl inh -4.
Screening Cc1noc(C)c1NC(=O)N(C)C[C@H]1Oc2c(NC(=O)NC(C)C)cccc2C(=O)N([C@H](C)CO)C[C@H]1C returned SIRT5 block 1, FGF22 binding 0, ERAP1 inh 1 and PGC1a acetyl inh 5.
